This is one part of the list. A number with no mark means an inactive call. Activity calls are given as the source filed them.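 Rule for the calls: active = percent inhibition of p97 ATPase above a set limit, the primary screen's mean plus 3 SD (cut at about 15% in these data); inactive = the rest.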
molecular target: Transitional endoplasmic reticulum ATPase (Homo sapiens) (UniProt P55072); assay: p97 ATPase inhibitors, retest, confirmation, biochemical (AID 1517); settings: recombinant p97 ATPase, Kinase-Glo ATP luminescence; at 8 µM; hits give high values;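 note: 0% = DMSO wells and 100% = wells lacking p97 protein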
Sequence (P55072 whole entry, looked up): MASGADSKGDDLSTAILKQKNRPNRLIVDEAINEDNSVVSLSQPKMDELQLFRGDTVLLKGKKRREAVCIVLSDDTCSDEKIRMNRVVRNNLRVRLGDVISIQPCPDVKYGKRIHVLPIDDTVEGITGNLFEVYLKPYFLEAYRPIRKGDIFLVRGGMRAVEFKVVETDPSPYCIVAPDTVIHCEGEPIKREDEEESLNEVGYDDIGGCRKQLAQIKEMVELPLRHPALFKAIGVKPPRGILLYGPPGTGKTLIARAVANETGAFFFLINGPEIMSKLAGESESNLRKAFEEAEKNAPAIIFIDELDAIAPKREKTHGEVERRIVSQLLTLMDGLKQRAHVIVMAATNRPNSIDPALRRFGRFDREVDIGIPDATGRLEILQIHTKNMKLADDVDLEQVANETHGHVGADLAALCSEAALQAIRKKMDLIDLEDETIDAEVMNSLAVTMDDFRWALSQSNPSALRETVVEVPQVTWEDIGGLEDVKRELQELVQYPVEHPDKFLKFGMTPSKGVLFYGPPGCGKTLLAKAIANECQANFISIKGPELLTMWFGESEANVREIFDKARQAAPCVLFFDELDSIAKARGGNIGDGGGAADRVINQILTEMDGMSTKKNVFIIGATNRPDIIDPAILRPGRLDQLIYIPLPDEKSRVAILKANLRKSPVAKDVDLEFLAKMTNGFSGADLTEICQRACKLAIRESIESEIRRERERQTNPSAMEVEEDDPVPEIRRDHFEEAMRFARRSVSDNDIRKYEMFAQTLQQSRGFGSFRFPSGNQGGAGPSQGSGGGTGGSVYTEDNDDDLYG
Outline: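 Assay system: Recombinant p97 ATPase enzyme protein | Medium: pH 8.0 Tris with MgCl2, EDTA, DTT | Dosing: 8 µM single dose | Schedule: 30 min compound–enzyme preincubation at 25 °C, then 3 h ATP reaction | Measured by: Kinase-Glo luminescence | Control set: DMSO wells without compound and wells lacking p97 enzyme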

Structure (SMILES)	inhibition
CC1CCCN(C(C(=O)Nc2ccc(C(C)C)cc2)c2ccc3c(c2)OCO3)C1 (stereo not drawn)	-0.84%
COc1ccc(-c2cc(-c3ccc(N)cc3)nc(N)c2C#N)cc1OC	19.8% (active)
C=CCn1c(=S)[nH]c2scc(-c3ccco3)c2c1=O	13.5%
Nc1ccc2nc3c(=O)[nH]c(=S)[nH]c3nc2c1	25.4% (active)
CCC(C)NC(=O)CSC1=Nc2ccccc2C2=NC(CCC(=O)NCc3ccco3)C(=O)N12 (stereo not drawn)	4.93%
O=C(OCC1O[C@@H](OC(=O)c2cc(O)c(O)c(O)c2)[C@@H](OC(=O)c2cc(O)c(O)c(O)c2)[C@@H](OC(=O)c2cc(O)c(O)c(O)c2)[C@@H]1OC(=O)c1cc(O)c(O)c(O)c1)c1cc(O)c(O)c(O)c1 (stereo partly drawn)	59.8% (active)
[O-][n+]1onc2c1CCc1[nH]c(-c3ccccc3)nc1-2	39.8% (active)
CCN1C(=O)/C(=C2/Sc3ccccc3N2CCCS(=O)(=O)O)SC1=S	4.27%
Cc1ccc2c(c1)NCC(C(=O)NC1CCC(C)CC1)O2 (stereo not drawn)	4.67%
Cc1[nH][nH]c(=O)c1C(c1ccc(-c2ccc(Cl)cc2)o1)c1c(C)[nH][nH]c1=O	9.11%
Clc1ccc(C2=CSC3=Nc4cccc5cccc(c45)N23)cc1	2.9%
COc1ccc(Cl)cc1C(=O)NNC(=O)c1nc2nc(C)cc(C)n2n1	20.8% (active)
CCN(c1ccccc1)S(=O)(=O)c1ccc(N)cc1	1.51%
CC(=O)N1CCc2cc(Br)cc(S(=O)(=O)CCC(=O)Nc3c(C)n(C)n(-c4ccccc4)c3=O)c21	2.71%
COc1ccc(-c2[nH]ncc2/C=N/NC(=O)c2cc(Br)ccc2O)c(OC)c1	25.7% (active)
NC(N)=N/N=C/c1ccc(OCc2ccc(Cl)cc2Cl)cc1	37.7% (active)
O=C(c1[nH]ncc1-c1ccc(Cl)cc1)C1CO1 (stereo not drawn)	12.5%

Structure (SMILES)	inhibition
N=C1C(c2nc3ccccc3s2)=C(O)CN1NC(=O)c1ccc([N+](=O)[O-])cc1	37.1% (active)
CCN(CC)CCNC(=O)CCCCCn1c(=O)[nH]c2cc(C(=O)OC)ccc2c1=O	2.31%
CC(C(=O)O)n1cnc2sc3c(c2c1=O)CCCC3 (stereo not drawn)	6.68%
O=C(NNC(=S)Nc1ccccc1)c1cccc(S(=O)(=O)N2CCOCC2)c1	3.56%
Oc1c(Cl)cc(Cl)c(Cl)c1Cc1c(O)c(Cl)cc(Cl)c1Cl	73.9% (active)
C=CCn1c(N)c(C(=O)OCC(C)C)c2nc3ccccc3nc21	18.1% (active)
N#CC1=C(N)Oc2[nH]c(=S)[nH]c(=O)c2C12C(=O)Nc1ccccc12 (stereo not drawn)	25.8% (active)
CCOc1c(Br)cc(/C=C2\C(=O)N(CCC#N)N=C2C)cc1OC	6.06%
N#Cc1c(N2CCCCC2)nc(N)c2c(N)nc(SCC(=O)O)cc12	46% (active)
Cc1no[n+]([O-])c1COc1ccccc1/C=C1\NC(=S)NC1=O	39.9% (active)
O=C(/C=C/c1ccc(Cl)c([N+](=O)[O-])c1)c1ccc(O)cc1	10.9%
COc1ccccc1C1C(C#N)=C(N)Oc2c1c(-c1ccccc1)nn2-c1ccccc1 (stereo not drawn)	1.04%
CCOC(=O)N1CCC(c2cc(=O)n(-c3ccccc3)[nH]2)CC1	7.34%
COc1ccc2c(c1)C(=C(C#N)C#N)C(=O)N2CCc1ccccc1	19.5% (active)
Cc1cc(C)c2cc(CN(Cc3nnnn3Cc3ccc(F)cc3)C3CCCC3)c(=O)[nH]c2c1	4.43%
Oc1c(C=Nc2cccc3nsnc23)ccc2ccccc12	4.01%

Source: PubChem BioAssay AID1517 (The Scripps Research Institute Molecular Screening Center, 2009)
